Experiment [1] has as its target T1, Fatty-acid amide hydrolase 1 (Homo sapiens, UniProt O00519).
T1 sequence (O00519 whole entry): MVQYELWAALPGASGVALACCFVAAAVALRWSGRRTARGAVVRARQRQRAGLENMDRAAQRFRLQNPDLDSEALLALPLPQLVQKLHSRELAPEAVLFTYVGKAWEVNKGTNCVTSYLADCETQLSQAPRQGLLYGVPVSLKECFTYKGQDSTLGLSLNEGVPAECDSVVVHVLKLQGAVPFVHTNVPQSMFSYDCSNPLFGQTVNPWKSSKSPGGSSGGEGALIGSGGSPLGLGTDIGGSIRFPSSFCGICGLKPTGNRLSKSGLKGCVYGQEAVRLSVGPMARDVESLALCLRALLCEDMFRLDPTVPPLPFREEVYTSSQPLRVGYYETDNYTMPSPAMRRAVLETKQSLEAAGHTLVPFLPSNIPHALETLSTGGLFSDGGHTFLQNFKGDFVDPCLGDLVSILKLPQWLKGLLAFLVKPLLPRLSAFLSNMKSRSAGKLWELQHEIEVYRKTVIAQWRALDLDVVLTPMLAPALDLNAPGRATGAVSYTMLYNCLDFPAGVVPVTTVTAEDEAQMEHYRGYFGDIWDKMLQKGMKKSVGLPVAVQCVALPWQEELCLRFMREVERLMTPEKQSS
Kind of experiment: Inhibition of FAAH in human U937 cells assessed as reduction in [3H]ethanolamine formation using [ethanolamine-1-3H]AEA as substrate incubated for 15 mins by liquid scintillation spectroscopy. It counts as cell-based, U-937. A digest of the protocol:
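Intact U937 cells (1.0 × 10^6) in Tris-HCl 10 mM, EDTA 1 mM, 0.1% BSA, pH 8, given compound at 37 °C. Then 15 min at 37 °C with shaking. MAGL: 10 µM 2-OG plus 0.5 nM [3H]2-OG. FAAH: 1 µM AEA plus 2 nM [3H]AEA. Aqueous-phase tritium counted; three experiments in triplicate.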

The target in experiment [2] is T2, Monoglyceride lipase (Homo sapiens) (UniProt Q99685).
T2 sequence (whole entry): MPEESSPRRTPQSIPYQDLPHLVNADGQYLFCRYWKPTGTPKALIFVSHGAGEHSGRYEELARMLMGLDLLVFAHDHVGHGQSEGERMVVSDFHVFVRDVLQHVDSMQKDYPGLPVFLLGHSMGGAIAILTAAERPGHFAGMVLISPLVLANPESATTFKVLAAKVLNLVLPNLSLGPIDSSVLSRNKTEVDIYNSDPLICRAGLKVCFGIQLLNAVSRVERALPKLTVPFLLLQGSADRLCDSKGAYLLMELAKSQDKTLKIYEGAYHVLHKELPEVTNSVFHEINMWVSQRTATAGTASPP
The experiment is described as follows: Reversible inhibition of human recombinant MAGL using 4-nitrophenylacetate as substrate preincubated with enzyme for 0 to 60 mins followed by substrate addition by microplate reader assay. The note with it: time 0-60 min. In short, it runs like this:
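MAGL (11 ng/well) preincubated with compound in DMSO for 0, 30 or 60 min. Reaction then started with 4-NPA 500 µM stock, same buffer and read-out as the main assay. IC50 at each time; triplicates of two independent experiments.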

Experiment [3] relates to HCT-116. Kind of experiment: Antiproliferative activity against human HCT116 cells as reduction in cell growth measured after 96 hrs by Celltiter-glo luminescent assay. In kind it is functional, cell-based. The note with it: HCT-116, 96 h. In short, it runs like this: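 Cell lines kept at 37 °C, 5% CO2; 5 × 10^2 cells per well, compound added the day after seeding at 200 to 0.02 µM. Viability read after 96 h by CellTiter-Glo luminescence. IC50 from logistic dose-response curves, in triplicate; error bars are SD.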
Background: ATP-based viability assays read luminescence as a measure of living cells.

In experiment [4] the target is T3, Monoglyceride lipase (Homo sapiens, UniProt Q99685).
T3 sequence (Q99685 whole entry): T2 sequence (whole entry)
Kind of experiment: Competitive inhibition of human recombinant MAGL using varying concentration of 4-nitrophenylacetate as substrate incubated for 30 mins by microplate reader assay. In short, it runs like this:
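MAGL 11 ng/well; 4-nitrophenol absorbance recorded. Data fitted by the mixed-model inhibition fit to give Ki.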

For experiment [5], the target named is T4, Lysophosphatidylserine lipase ABHD12 (Homo sapiens) (UniProt Q8N2K0).
T4 sequence (whole entry): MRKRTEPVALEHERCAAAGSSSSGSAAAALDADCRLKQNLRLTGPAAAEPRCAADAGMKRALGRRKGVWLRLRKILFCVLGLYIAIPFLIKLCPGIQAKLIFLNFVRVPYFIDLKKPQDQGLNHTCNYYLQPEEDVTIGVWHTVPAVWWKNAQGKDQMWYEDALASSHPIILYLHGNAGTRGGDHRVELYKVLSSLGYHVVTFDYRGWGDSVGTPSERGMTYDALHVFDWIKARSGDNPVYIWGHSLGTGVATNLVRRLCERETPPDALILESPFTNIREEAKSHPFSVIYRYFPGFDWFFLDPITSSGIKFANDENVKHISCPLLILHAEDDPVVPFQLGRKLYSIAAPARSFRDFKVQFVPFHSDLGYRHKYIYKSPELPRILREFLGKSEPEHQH
The experiment is described as follows: Inhibition of human ABHD12 expressed in HEK293 cells using [3H]2-OG as substrate at 10 uM preincubated for 30 mins followed by substrate addition and measured after 5 mins by liquid scintillation spectroscopy. It counts as cell-based. The note with it: time 35.0 min. In short, it runs like this: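 Homogenate (40 µg) of HEK293 cells stably transfected with human ABHD6 or ABHD12, preincubated with compound 30 min at 37 °C in […], 0.1% BSA, pH 7.6. 2-OG 10 µM added for 5 min at 37 °C. Stopped with CHCl3:MeOH; aqueous tritium counted; blanks and nontransfected HEK293 hydrolysis subtracted. Screening at 10 µM.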

The target of experiment [6] is T5, Lysophosphatidylserine lipase ABHD12 (Mus musculus) (UniProt Q99LR1).
T5 sequence (whole entry): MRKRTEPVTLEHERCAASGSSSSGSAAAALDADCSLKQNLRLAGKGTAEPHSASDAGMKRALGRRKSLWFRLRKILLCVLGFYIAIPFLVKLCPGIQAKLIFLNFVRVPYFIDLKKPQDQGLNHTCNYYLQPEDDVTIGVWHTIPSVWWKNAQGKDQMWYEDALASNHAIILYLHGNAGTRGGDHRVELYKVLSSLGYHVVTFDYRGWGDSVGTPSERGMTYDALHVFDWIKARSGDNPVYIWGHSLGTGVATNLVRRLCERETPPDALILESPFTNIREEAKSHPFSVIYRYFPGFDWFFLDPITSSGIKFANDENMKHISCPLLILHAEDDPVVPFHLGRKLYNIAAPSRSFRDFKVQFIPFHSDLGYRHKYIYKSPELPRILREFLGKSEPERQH
Kind of experiment: Inhibition of ABHD12 in mouse brain membrane up to 30 uM preincubated for 25 mins followed by TAMRA-FP labeling addition and measured after 5 mins by competitive ABPP based analysis. It counts as cell membranes. The note with it: dose microM <=30, time 30.0 min. In short, it runs like this: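 Mouse brain membranes, 4 mg/mL in PBS, preincubated 25 min at 25 °C with compound at 10 µM or a range of concentrations. Labelled 5 min with TAMRA-FP at 125 nM final. Proteins resolved on 11% SDS-PAGE and scanned for fluorescence.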

The source made the active and inactive calls. No cut-off for these calls is given here.

As for `O=C(c1ccc(Sc2ccccc2)cc1)C1CCN(C(=O)c2cc(O)c(F)cc2F)CC1`, the IC50 was over 10 µM in experiment [1] and 15 µM in experiment [3]. Moreover, in experiment [2], the inhibition result was “Active”. Also, the Ki in experiment [4] worked out at 11 nM. Further, the inhibition in experiment [5] came out at 27%. The inhibition entry in experiment [6] was “inactive”.
With `O=C(c1ccc(Cc2ccccc2)cc1)C1CCN(C(=O)c2cc(O)c(F)cc2F)CC1`, the results for the concentration for half-maximal inhibition (IC50) in experiment [1] and in experiment [3] were over 10 µM and 5.3 µM, respectively. Moreover, in experiment [2], the inhibition entry was “Active”. The Ki in experiment [4] worked out at 30 nM. Moreover, the inhibition in experiment [5] is 28%. Also, the inhibition result in experiment [6] was “inactive”.
Regarding `O=C(c1ccc(Cc2ccccc2)cc1)C1CCN(C(=O)c2cc(O)ccc2F)CC1`, the concentration for half-maximal inhibition (IC50) was over 10 µM in experiment [1] and 17 µM in experiment [3]. The inhibition entry in experiment [2] is “Active”. The Ki in experiment [4] amounted to 37 nM. Moreover, the inhibition in experiment [5] came out at 20%. Besides, in experiment [6], the inhibition result is “inactive”.
On to `O=C(c1ccc(Sc2ccccc2)cc1)C1CCN(C(=O)c2cc(O)ccc2F)CC1`, for which the figures for the IC50 in experiment [1] and in experiment [3] were over 10 µM and 5.1 µM, respectively. Further, in experiment [2], the inhibition result was “Active”. Besides, in experiment [4], the Ki came to 27 nM. The same compound yielded an inhibition in experiment [5] of 26%. For the same compound, the inhibition result in experiment [6] was “inactive”.

By IC50 is commonly meant the concentration that gives 50% inhibition. A word on the inhibition: it is the change of the read-out against control, counted positive when it falls. The term Ki denotes a measure of affinity in units of concentration, obtained from inhibition or displacement.

These data come from ChEMBL document CHEMBL4732057, “Design, synthesis and biological evaluation of second-generation benzoylpiperidine derivatives as reversible monoacylglycerol lipase (MAGL) inhibitors” (Eur J Med Chem, 2021).
